In ChEMBL document CHEMBL1133607, “Nonpeptide analogues of dynorphin A(1-8): design, synthesis, and pharmacological evaluation of kappa-selective agonists” (J Med Chem, 2000):
Residues, ends and D or L forms follow the SMILES beside them. *: point of attachment. X1 = CC1C2Cc3ccc(O)cc3[C@]1(C)CCN2CC1C[C@]1(C(=O)*)c1ccccc1

Assays:
[1] = biological target: Opioid receptors; mu & kappa (UniProt P41145+P35372); test: Ratio of affinity towards mu and kappa opioid receptors; format: protein assay
Cavia porcellus = organism: Cavia porcellus; test: Ratio of affinity towards delta to kappa opioid receptor
[2] = biological target: Kappa-type opioid receptor (Cavia porcellus, UniProt P41144); test: Displacement of [3H]-U-69,593 from Opioid receptor kappa 1 in guinea pig cerebellar.
Sequence of Kappa-type opioid receptor (P41144 whole entry): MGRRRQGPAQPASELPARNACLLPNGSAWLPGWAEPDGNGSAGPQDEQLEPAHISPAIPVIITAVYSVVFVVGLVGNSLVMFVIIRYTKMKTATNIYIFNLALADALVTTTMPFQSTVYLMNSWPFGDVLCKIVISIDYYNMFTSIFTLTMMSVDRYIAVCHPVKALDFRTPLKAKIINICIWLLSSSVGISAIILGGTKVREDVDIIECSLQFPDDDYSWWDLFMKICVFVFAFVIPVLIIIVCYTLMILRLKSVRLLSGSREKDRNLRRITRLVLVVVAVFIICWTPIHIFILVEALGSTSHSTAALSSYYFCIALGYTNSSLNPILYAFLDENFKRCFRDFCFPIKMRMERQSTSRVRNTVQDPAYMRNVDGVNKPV

Mu-type opioid receptor = Mu-type opioid receptor (Rattus norvegicus, UniProt P33535); test: Displacement of [3H]diprenorphine from opioid receptor mu 1 on crude membrane fractions obtained from whole rat brain (minus cerebellum); format: tissue-based
Sequence of Mu-type opioid receptor (P33535 whole entry): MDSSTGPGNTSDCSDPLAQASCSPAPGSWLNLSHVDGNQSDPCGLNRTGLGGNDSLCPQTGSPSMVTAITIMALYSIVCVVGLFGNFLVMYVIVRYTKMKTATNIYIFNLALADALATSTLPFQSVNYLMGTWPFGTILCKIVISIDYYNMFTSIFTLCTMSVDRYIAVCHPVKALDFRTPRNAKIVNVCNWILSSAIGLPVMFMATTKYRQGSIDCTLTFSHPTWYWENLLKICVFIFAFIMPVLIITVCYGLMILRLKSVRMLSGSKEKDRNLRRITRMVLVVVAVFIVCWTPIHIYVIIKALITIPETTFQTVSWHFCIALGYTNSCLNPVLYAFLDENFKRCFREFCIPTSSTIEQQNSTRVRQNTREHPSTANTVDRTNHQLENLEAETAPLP
In short: (§1)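 Rat whole-brain (minus cerebellum) crude membranes, 1 mg protein/tube, in 50 mM Tris-HCl pH 7.4 with aprotinin, leupeptin and bacitracin. […] U50,488 and DADLE (300 nM each) saturate κ and δ sites; 1 µM DAMGO defines nonspecific binding. Compounds tested at 10^-11 to 10^-5 M. Ki values are the mean of three experiments in duplicate.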

[3] = biological target: Delta-type opioid receptor (Rattus norvegicus, UniProt P33533); test: Displacement of [3H]diprenorphine opioid receptor delta 1 on crude membrane fractions obtained from the whole rat brain (minus cerebellum); format: tissue-based
Sequence of Delta-type opioid receptor (P33533 whole entry): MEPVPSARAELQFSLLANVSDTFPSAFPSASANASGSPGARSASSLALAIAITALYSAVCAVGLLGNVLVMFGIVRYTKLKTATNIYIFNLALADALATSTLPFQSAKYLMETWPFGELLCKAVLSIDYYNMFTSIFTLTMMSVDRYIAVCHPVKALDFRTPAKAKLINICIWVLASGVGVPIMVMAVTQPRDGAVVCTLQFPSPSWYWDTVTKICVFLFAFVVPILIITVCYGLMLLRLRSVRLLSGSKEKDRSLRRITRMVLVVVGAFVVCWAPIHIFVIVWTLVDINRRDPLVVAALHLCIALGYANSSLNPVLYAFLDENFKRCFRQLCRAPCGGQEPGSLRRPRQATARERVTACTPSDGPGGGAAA
In short: as §1, with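 “DAMGO” for “DADLE”, “µ” for “δ”, “DPDPE” for “DAMGO”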

Sequence of Opioid receptors; mu & kappa (P35372 whole entry, looked up): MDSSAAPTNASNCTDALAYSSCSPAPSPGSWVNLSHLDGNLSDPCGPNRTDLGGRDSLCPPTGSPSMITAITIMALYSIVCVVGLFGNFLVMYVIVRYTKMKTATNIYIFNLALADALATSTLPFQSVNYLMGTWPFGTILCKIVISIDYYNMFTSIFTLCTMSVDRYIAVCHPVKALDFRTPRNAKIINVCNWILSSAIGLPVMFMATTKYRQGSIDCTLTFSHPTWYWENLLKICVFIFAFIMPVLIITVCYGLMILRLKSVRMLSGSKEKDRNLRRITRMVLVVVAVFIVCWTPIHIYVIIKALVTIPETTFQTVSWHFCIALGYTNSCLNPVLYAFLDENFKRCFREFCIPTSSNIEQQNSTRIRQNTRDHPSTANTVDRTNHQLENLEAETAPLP
Sequence of Opioid receptors; mu & kappa (P41145 whole entry, looked up): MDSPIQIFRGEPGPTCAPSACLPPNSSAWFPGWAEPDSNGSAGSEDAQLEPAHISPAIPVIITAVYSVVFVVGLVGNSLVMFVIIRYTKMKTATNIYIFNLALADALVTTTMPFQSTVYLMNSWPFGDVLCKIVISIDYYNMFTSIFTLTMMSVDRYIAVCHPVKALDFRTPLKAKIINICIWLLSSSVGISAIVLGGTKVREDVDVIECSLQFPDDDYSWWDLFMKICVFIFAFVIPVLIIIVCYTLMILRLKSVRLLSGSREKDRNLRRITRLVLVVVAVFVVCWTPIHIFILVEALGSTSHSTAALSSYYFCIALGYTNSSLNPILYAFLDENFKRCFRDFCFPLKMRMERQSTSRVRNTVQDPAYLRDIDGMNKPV

Compound	Selectivity ratio [1]	Selectivity ratio (Cavia porcellus)	Ki [2] [nM]	Ki (Mu-type opioid receptor) [nM]	Ki [3] [nM]
CC(C)CC(NC(=O)CNC(=O)[C@]1(c2ccccc2)CC1CN1CC[C@@]2(C)c3cc(O)ccc3CC1C2C)C(=O)NCCCCCN=C(N)N (stereo not given in full)	81.1	73.1			
CC(C)CC(NC(=O)[C@]1(c2ccccc2)CC1CN1CC[C@@]2(C)c3cc(O)ccc3CC1C2C)C(=O)NCCCN (stereo not given in full)	11.5		367	4220	
CC[C@H](C)[C@H](NC(=O)[C@H](CCCN=C(N)N)NC(=O)[C@H](CCCN=C(N)N)NC(=O)CNC(=O)[C@]1(c2ccccc2)CC1CN1CC[C@@]2(C)c3cc(O)ccc3CC1C2C)C(=O)OC (stereo not given in full) (X1-GRRI-OMe)	42.4				
CC(C)CC(NC(=O)CNC(=O)[C@]1(c2ccccc2)CC1CN1CC[C@@]2(C)c3cc(O)ccc3CC1C2C)C(=O)NCCCCCCNC(=N)N (stereo not given in full)			35.5	3350	2990
CCCC(=N)NCCCCNC(=O)C(CC(C)C)NC(=O)CNC(=O)[C@]1(c2ccccc2)CC1CN1CC[C@@]2(C)c3cc(O)ccc3CC1C2C (stereo not given in full)	100	107	67.8	6780	7280
CC(C)CC(NC(=O)CNC(=O)[C@]1(c2ccccc2)CC1CN1CC[C@@]2(C)c3cc(O)ccc3CC1C2C)C(=O)NCCCCN (stereo not given in full)	49.1	38.7	270	13200	10500
CCCC(=N)NCCCCCCNC(=O)C(CC(C)C)NC(=O)[C@]1(c2ccccc2)CC1CN1CC[C@@]2(C)c3cc(O)ccc3CC1C2C (stereo not given in full)	15.6	28.4	122	1900	3460
CC(C)CC(NC(=O)[C@]1(c2ccccc2)CC1CN1CC[C@@]2(C)c3cc(O)ccc3CC1C2C)C(=O)NCCCCCN=C(N)N (stereo not given in full)	12.9				
CCC(=N)NCCCCCNC(=O)C(CC(C)C)NC(=O)[C@]1(c2ccccc2)CC1CN1CC[C@@]2(C)c3cc(O)ccc3CC1C2C (stereo not given in full)	14.8		149	2210	
CCCCC(=N)NCCCCCNC(=O)C(CC(C)C)NC(=O)[C@]1(c2ccccc2)CC1CN1CC[C@@]2(C)c3cc(O)ccc3CC1C2C (stereo not given in full)	24.3	36.6	98.1	2380	3590
CCCC(=N)NCCCCNC(=O)C(CC(C)C)NC(=O)[C@]1(c2ccccc2)CC1CN1CC[C@@]2(C)c3cc(O)ccc3CC1C2C (stereo not given in full)	11.2		203	2280	
CC(C)CC(NC(=O)[C@]1(c2ccccc2)CC1CN1CC[C@@]2(C)c3cc(O)ccc3CC1C2C)C(=O)NCCCCCN (stereo not given in full)	11.8		276	3250	
CCC(=N)NCCCCNC(=O)C(CC(C)C)NC(=O)[C@]1(c2ccccc2)CC1CN1CC[C@@]2(C)c3cc(O)ccc3CC1C2C (stereo not given in full)	11.5		192	2200	
CC(C)CC(NC(=O)CNC(=O)[C@]1(c2ccccc2)CC1CN1CC[C@@]2(C)c3cc(O)ccc3CC1C2C)C(=O)NCCCCCCN (stereo not given in full)	101	76	79.6	8070	6050
CC(C)CC(NC(=O)CNC(=O)[C@]1(c2ccccc2)CC1CN1CC[C@@]2(C)c3cc(O)ccc3CC1C2C)C(=O)NCCCNC(=N)N (stereo not given in full)			72.5	9240	3720
CCCCC(=N)NCCCCCCNC(=O)C(CC(C)C)NC(=O)[C@]1(c2ccccc2)CC1CN1CC[C@@]2(C)c3cc(O)ccc3CC1C2C (stereo not given in full)	27.9	40.2	81	2260	3260
CCCCC(=N)NCCCNC(=O)C(CC(C)C)NC(=O)CNC(=O)[C@]1(c2ccccc2)CC1CN1CC[C@@]2(C)c3cc(O)ccc3CC1C2C (stereo not given in full)	192	275	18	3460	4950

Compound	Selectivity ratio [1]	Selectivity ratio (Cavia porcellus)	Ki [2] [nM]	Ki (Mu-type opioid receptor) [nM]	Ki [3] [nM]
CCCC(=N)NCCCCCNC(=O)C(CC(C)C)NC(=O)[C@]1(c2ccccc2)CC1CN1CC[C@@]2(C)c3cc(O)ccc3CC1C2C (stereo not given in full)	12.8		156	2000	
CC(C)CC(NC(=O)CNC(=O)[C@]1(c2ccccc2)CC1CN1CC[C@@]2(C)c3cc(O)ccc3CC1C2C)C(=O)NCCCCN=C(N)N (stereo not given in full)	91.7	52.1	67.2	6160	3500
CC(C)CC(NC(=O)[C@]1(c2ccccc2)CC1CN1CC[C@@]2(C)c3cc(O)ccc3CC1C2C)C(=O)NCCCCN (stereo not given in full)	8.9		382	3400	
CC(C)CC(NC(=O)CNC(=O)[C@]1(c2ccccc2)CC1CN1CC[C@@]2(C)c3cc(O)ccc3CC1C2C)C(=O)NCCCCCNC(=N)N (stereo not given in full)			47.5	3850	3480
CCC(=N)NCCCCCNC(=O)C(CC(C)C)NC(=O)CNC(=O)[C@]1(c2ccccc2)CC1CN1CC[C@@]2(C)c3cc(O)ccc3CC1C2C (stereo not given in full)	70.5	81.6	68.4	4820	5580
CC(C)CC(NC(=O)[C@]1(c2ccccc2)CC1CN1CC[C@@]2(C)c3cc(O)ccc3CC1C2C)C(=O)NCCCN=C(N)N (stereo not given in full)	8.7		280	2430	
CC(C)CC(NC(=O)CNC(=O)[C@]1(c2ccccc2)CC1CN1CC[C@@]2(C)c3cc(O)ccc3CC1C2C)C(=O)NCCCCCCN=C(N)N (stereo not given in full)	94.3	84.2			
CC(C)CC(NC(=O)[C@]1(c2ccccc2)CC1CN1CC[C@@]2(C)c3cc(O)ccc3CC1C2C)C(=O)NCCCCCNC(=N)N (stereo not given in full)			216	2790	
CC(C)CC(NC(=O)[C@]1(c2ccccc2)CC1CN1CC[C@@]2(C)c3cc(O)ccc3CC1C2C)C(=O)NCCCCN=C(N)N (stereo not given in full)	11.8		250	2950	
CCCC(=N)NCCCNC(=O)C(CC(C)C)NC(=O)[C@]1(c2ccccc2)CC1CN1CC[C@@]2(C)c3cc(O)ccc3CC1C2C (stereo not given in full)	15		238	3570	
CC[C@H](C)[C@H](NC(=O)[C@H](CCCN=C(N)N)NC(=O)[C@H](CCCN=C(N)N)NC(=O)[C@]1(c2ccccc2)C[C@@H]1CN1CC[C@@]2(C)c3cc(O)ccc3CC1C2C)C(=O)OC (stereo not given in full)	58.7		78.4	4600	> 25000
CCCCC(=N)NCCCNC(=O)C(CC(C)C)NC(=O)[C@]1(c2ccccc2)CC1CN1CC[C@@]2(C)c3cc(O)ccc3CC1C2C (stereo not given in full)	16		139	2230	
CC[C@H](C)[C@H](NC(=O)[C@H](CCCNC(=N)N)NC(=O)[C@H](CCCNC(=N)N)NC(=O)CNC(=O)[C@]1(c2ccccc2)CC1CN1CC[C@@]2(C)c3cc(O)ccc3CC1C2C)C(=O)OC (stereo not given in full) (X1-GRRI-OMe)			54.3	2300	> 25000
CCCCC(=N)NCCCCNC(=O)C(CC(C)C)NC(=O)[C@]1(c2ccccc2)CC1CN1CC[C@@]2(C)c3cc(O)ccc3CC1C2C (stereo not given in full)	18.3		116	2130	
CCC(=N)NCCCNC(=O)C(CC(C)C)NC(=O)[C@]1(c2ccccc2)CC1CN1CC[C@@]2(C)c3cc(O)ccc3CC1C2C (stereo not given in full)	19.6		254	4980	
CC(C)CC(NC(=O)CNC(=O)[C@]1(c2ccccc2)CC1CN1CC[C@@]2(C)c3cc(O)ccc3CC1C2C)C(=O)NCCCN=C(N)N (stereo not given in full)	128	51.4			
